The target of assay [1] is Delta-type opioid receptor (Mus musculus) (UniProt P32300). The experiment in a line: (§1) Functional bioactivity against delta opioid receptor in mouse vas deferens. It counts as tissue-based. Put shortly:
(§2)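 MVD strips field-stimulated with supramaximal bipolar rectangular pulses. Agonist read-out is inhibition of the electrically evoked twitch, referenced to deltorphin C, with IC50 taken from dose-response curves. For antagonism, compound is added 5 min before deltorphin C, and pA2 comes from Schild plot of the rightward curve shift. At least six experiments on fresh tissue; mean ± SE.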

In assay [2] the target is Opioid receptors; mu & delta (Rattus norvegicus) (UniProt P33533+P33535). The experiment in a line: Selectivity for rat delta opioid receptor over mu opioid receptor. It counts as protein assay.
Assay [3] concerns the target Mu-type opioid receptor (Rattus norvegicus, UniProt P33535). As to the kind of experiment: Displacement of [3H]DAMGO from rat mu opioid receptor in brain P2 synaptosomes. Type of assay: subcellular. Put shortly: (§3)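 Rat brain synaptosome (P2) membranes, preincubated to remove endogenous opioid peptides, stored at -80 °C in buffered 20% glycerol. Five to eight ligand concentrations, each in duplicate, with independent repeats on different synaptosome preparations. Bound radioligand collected on glass fiber filters soaked in 0.1% polyethylenimine and washed thrice in ice-cold buffered BSA. Ki by Cheng-Prusoff; mean ± SE.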
For orientation: Displacement assays read how much labelled ligand stays bound in the presence of the test substance.

Assay [4] concerns the target Mu-type opioid receptor (Cavia porcellus, UniProt P97266). As to the kind of experiment: Functional bioactivity against mu opioid receptor in guinea-pig ileum. Type of assay: tissue-based. An outline of the steps: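 Myenteric plexus-longitudinal muscle from male guinea pig ileum, field-stimulated with supramaximal bipolar rectangular pulses. Agonist read-out is inhibition of the electrically evoked twitch, referenced to dermorphin, with IC50 taken from dose-response curves. For antagonism, compound is added 5 min before dermorphin, and pA2 comes from Schild plot. At least six experiments on fresh tissue; mean ± SE.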

The target in assay [5] is Delta-type opioid receptor (Rattus norvegicus, UniProt P33533). The experiment in a line: Displacement of [3H]deltorphin C from rat delta opioid receptor in brain P2 synaptosomes. Type of assay: subcellular. An outline of the steps:
as §3

For assay [6], the target named is Delta-type opioid receptor (Mus musculus, UniProt P32300). The description is as §1. It counts as tissue-based. An outline of the steps:
as §2

Residues, ends and D or L forms follow the SMILES beside them.

As a reminder, the Ki is the equilibrium dissociation constant of an inhibitor or competing ligand from its target. A lower Ki goes with higher affinity. In general, IC50 refers to the midpoint of a concentration-inhibition curve.

Mu-type opioid receptor (Rattus norvegicus, UniProt P33535), sequence (P33535 whole entry): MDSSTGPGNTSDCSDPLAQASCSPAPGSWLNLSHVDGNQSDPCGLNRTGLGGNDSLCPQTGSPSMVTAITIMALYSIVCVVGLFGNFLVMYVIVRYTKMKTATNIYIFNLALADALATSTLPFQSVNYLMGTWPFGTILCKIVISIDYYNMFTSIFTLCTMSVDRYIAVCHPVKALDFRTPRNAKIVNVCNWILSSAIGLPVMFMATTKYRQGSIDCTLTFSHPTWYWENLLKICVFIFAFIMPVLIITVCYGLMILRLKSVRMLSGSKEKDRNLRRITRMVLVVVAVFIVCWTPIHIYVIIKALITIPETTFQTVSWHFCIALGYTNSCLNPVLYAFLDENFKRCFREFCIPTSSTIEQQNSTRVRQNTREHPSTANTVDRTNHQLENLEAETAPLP
Delta-type opioid receptor (Rattus norvegicus, UniProt P33533), sequence (P33533 whole entry): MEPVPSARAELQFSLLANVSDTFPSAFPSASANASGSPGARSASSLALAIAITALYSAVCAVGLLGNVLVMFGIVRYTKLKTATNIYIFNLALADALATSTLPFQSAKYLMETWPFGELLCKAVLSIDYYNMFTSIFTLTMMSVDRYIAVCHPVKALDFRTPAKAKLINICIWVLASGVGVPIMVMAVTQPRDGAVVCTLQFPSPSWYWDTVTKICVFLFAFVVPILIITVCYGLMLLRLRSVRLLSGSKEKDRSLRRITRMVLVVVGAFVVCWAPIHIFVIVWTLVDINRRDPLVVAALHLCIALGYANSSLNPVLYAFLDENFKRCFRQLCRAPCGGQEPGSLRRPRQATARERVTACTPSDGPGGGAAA
Mu-type opioid receptor (Cavia porcellus, UniProt P97266), sequence (P97266 whole entry): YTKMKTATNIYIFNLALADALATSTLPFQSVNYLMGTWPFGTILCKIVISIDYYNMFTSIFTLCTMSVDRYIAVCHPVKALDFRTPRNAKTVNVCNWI
Delta-type opioid receptor (Mus musculus, UniProt P32300), sequence (P32300 whole entry): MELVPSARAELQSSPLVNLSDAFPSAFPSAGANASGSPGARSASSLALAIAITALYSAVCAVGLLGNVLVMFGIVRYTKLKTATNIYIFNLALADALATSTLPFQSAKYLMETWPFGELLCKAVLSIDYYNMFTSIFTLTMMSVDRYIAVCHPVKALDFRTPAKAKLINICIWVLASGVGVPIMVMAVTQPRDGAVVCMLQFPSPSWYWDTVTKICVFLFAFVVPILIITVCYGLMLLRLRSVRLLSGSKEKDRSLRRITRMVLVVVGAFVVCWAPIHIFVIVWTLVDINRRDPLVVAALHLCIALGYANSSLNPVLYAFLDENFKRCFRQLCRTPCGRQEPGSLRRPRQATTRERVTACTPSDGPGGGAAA
Delta-type opioid receptor (Mus musculus), sequence (P32300 whole entry): as above
Opioid receptors; mu & delta (Rattus norvegicus), sequence (P33533 whole entry, looked up): as the sequence (P33533 whole entry) above
Opioid receptors; mu & delta (Rattus norvegicus), sequence (P33535 whole entry, looked up): as the sequence (P33535 whole entry) above

Regarding `Cc1cc(O)cc(C)c1C[C@H](N)C(=O)N1Cc2ccccc2CC1C(=O)N[C@@H](CCC(=O)O)C(=O)NCCCCCC(=O)NC(CN1C(=O)c2cc3ccc(N(C)C)cc3cc2C1=O)C(N)=O` (some centres not stated), the Activity entry in assay [1] (filed as antagonist) was “Antagonist”. Further, the Ratio Ki in assay [2] stood at 261.

As for `CN(C)c1ccc2cc3c(cc2c1)C(=O)N(CC(NC(=O)CCCCCNC(=O)[C@H](Cc1ccccc1)NC(=O)[C@H](Cc1ccccc1)NC(=O)[C@@H]1CCCN1C(=O)[C@@H](N)Cc1ccc(O)cc1)C(N)=O)C3=O` (some centres not stated) (HELM PEPTIDE1{Y.P.F.F.[O=C(CCCCCN[*:1])[*:2]].[CN(C)c1ccc2cc3c(cc2c1)C(=O)N(CC(N[*:1])C(=O)[*:2])C3=O].[am]}$$$$V2.0), in assay [1], the max activation was found to be 29%. Also, the Activity entry in assay [1] (filed as partial agonist) is “Partial agonist”.

For `Cc1cc(O)cc(C)c1C[C@H](N)C(=O)N1Cc2ccccc2C[C@H]1C(=O)N[C@@H](CCC(=O)O)C(=O)N[C@@H](CN1C(=O)c2cc3ccc(N(C)C)cc3cc2C1=O)C(N)=O` (HELM PEPTIDE1{[Cc1cc(O)cc(C)c1C[C@H](N)C(=O)[*:2]].[Tic].E.[CN(C)c1ccc2cc3c(cc2c1)C(=O)N(C[C@H](N[*:1])C(=O)[*:2])C3=O].[am]}$$$$V2.0), the Ki in assay [3] came out at 7880 nM; in assay [5], 7.8 nM. This compound also came in with an IC50 in assay [4] of 100 nM.

As for `CN(C)c1ccc2cc3c(cc2c1)C(=O)N(C[C@H](NC(=O)CCCCCNC(=O)[C@H](Cc1ccccc1)NC(=O)[C@H](Cc1ccccc1)NC(=O)[C@@H]1CCCN1C(=O)[C@@H](N)Cc1ccc(O)cc1)C(N)=O)C3=O` (HELM PEPTIDE1{Y.P.F.F.[O=C(CCCCCN[*:1])[*:2]].[CN(C)c1ccc2cc3c(cc2c1)C(=O)N(C[C@H](N[*:1])C(=O)[*:2])C3=O].[am]}$$$$V2.0), the results for the Ki in assay [3] and in assay [5] were 244 nM and 5940 nM, respectively. Besides, the results for the IC50 in assay [6] and in assay [4] were 300 nM and 253 nM, respectively.

As to `Cc1cc(O)cc(C)c1C[C@H](N)C(=O)N1Cc2ccccc2C[C@H]1C(=O)N[C@@H](CCC(=O)O)C(=O)NCCCCCC(=O)N[C@@H](CN1C(=O)c2cc3ccc(N(C)C)cc3cc2C1=O)C(N)=O`, the Ki was determined as 41.3 nM in assay [3] and 0.158 nM in assay [5]. In assay [4], the IC50 was 244 nM.

As to `N[C@@H](Cc1ccc(O)cc1)C(=O)N1CCC[C@H]1C(=O)N[C@@H](Cc1ccccc1)C(=O)N[C@@H](Cc1ccccc1)C(=O)NCCCCC/N=C(S)/N=C1/C=CC(=C2c3ccc(O)cc3Oc3cc(O)ccc32)C(C(=O)O)=C1`, the results for the inhibitory constant (Ki) in assay [3] and in assay [5] were 252 nM and 668 nM, respectively. The IC50 stood at 200 nM in assay [6] and 120 nM in assay [4]. The max activation in assay [1] worked out at 20%. The Activity entry in assay [1] (filed as partial agonist) was “Partial agonist”.

For `CN(C)c1ccc2cc3c(cc2c1)C(=O)N(C[C@H](NC(=O)[C@@H]1CCCN1C(=O)[C@@H](N)Cc1ccc(O)cc1)C(=O)N[C@@H](Cc1ccccc1)C(N)=O)C3=O`, the results for the inhibitory constant (Ki) in assay [3] and in assay [5] were 3420 nM and 839 nM, respectively. The half-maximal inhibitory concentration (IC50) in assay [6] came to 500 nM; in assay [4], 389 nM.

`CN(C)c1ccc2cc3c(cc2c1)C(=O)N(CC(NC(=O)[C@@H]1CCCN1C(=O)[C@@H](N)Cc1ccc(O)cc1)C(=O)N[C@@H](Cc1ccccc1)C(N)=O)C3=O` (some centres not stated) had a max activation in assay [1] of 22%. In assay [1] (filed as partial agonist), the Activity entry is “Partial agonist”. Besides, the Ratio Ki in assay [2] amounted to 4.1.

Source of the values: ChEMBL document CHEMBL1148646, “6-N,N-dimethylamino-2,3-naphthalimide: a new environment-sensitive fluorescent probe in delta- and mu-selective opioid peptides” (J Med Chem, 2006).
